Laboratory results as given in ChEMBL document CHEMBL1142140, “Activity of ribavirin against Hantaan virus correlates with production of ribavirin-5'-triphosphate, not with inhibition of IMP dehydrogenase” (2007).
Calls of active or inactive are those of the source. No cut-off for these calls is given here.

What was measured:
Vero [1] = test: Increase in GTP level in Vero E6 cells at 35 uM after 24 hr relative to control; type: functional, Chlorocebus sabaeus
Procedure, shortened: (§1)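 Confluent 3-day-old Vero E6 cells incubated at 37°C with drug: 10 μg/ml RBV or 2.5 μg/ml MPA over a 0–72 h time course; RBV for 4 h; 10 μg/ml guanosine for 24 h. Ice-cold 0.5 M perchloric acid extracts neutralized with KOH, then SAX HPLC with an NH4H2PO4 gradient from pH 2.8 to 3.7. GTP and ATP read at 260 nm; mean of three measurements.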

Vero [2] = test: Effect on metabolism of 40 ug/ml RBV in Vero E6 cells assessed as RBV-TP concentration at 10 ug/ml after 24 h; type: functional, Chlorocebus sabaeus
Procedure, shortened: (§2)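 Vero E6 cells were given [3H]RBV for 24 h at 37°C, alone or with added MPA (experiment 1) or guanosine (experiment 2). Perchloric acid extracts were resolved on SAX HPLC, and RBV-MP and RBV-TP were quantified by counting 1-min fractions. Values are the mean ± SD of three measurements, and the experiment was repeated twice.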

Vero [3] = test: Inhibition of 40 ug/ml RBV-induced depression in intracellular GTP level in Vero E6 cells at 35 uM after 24 h; type: functional, cell-based; conditions: Chlorocebus sabaeus
Procedure, shortened: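 Vero E6 cells were treated for 24 h with 40 μg/ml RBV, with or without 10 μg/ml guanosine. Acid-soluble (perchloric acid) extracts were run on SAX HPLC, and GTP and ATP were quantified by UV at 260 nm. Values are the mean of three measurements.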

Vero [4] = test: Effect on metabolism of 10 ug/ml RBV in Vero E6 cells assessed as RBV-MP concentration at 10 ug/ml after 24 h; type: functional, Chlorocebus sabaeus; procedure, shortened: as §2
Vero [5] = test: Inhibition of 1 ug/ml RBV-induced depression in intracellular GTP level in Vero E6 cells at 35 uM after 24 h; type: functional, cell-based; conditions: Chlorocebus sabaeus
Vero [6] = test: Effect on metabolism of 10 ug/ml RBV in Vero E6 cells assessed as RBV-TP concentration at 10 ug/ml after 24 h; type: functional, Chlorocebus sabaeus; procedure, shortened: as §2
Vero [7] = test: Inhibition of MPA effect on viral RNA in HTNV 76-118-infected Vero E6 cells at 35 uM; type: functional, cell-based; conditions: Hantaan virus
Vero [8] = test: Effect on metabolism of 40 ug/ml RBV in Vero E6 cells assessed as RBV-MP concentration at 10 ug/ml after 24 h; type: functional, Chlorocebus sabaeus; procedure, shortened: as §2
Vero [9] = test: Effect on metabolism of 10 ug/ml RBV in Vero E6 cells assessed as RBV-MP concentration at 5 ug/ml after 24 h; type: functional, Chlorocebus sabaeus; procedure, shortened: as §2
Vero [10] = test: Effect on metabolism of 40 ug/ml RBV in Vero E6 cells assessed as RBV-MP concentration at 1 ug/ml after 24 h; type: functional, Chlorocebus sabaeus; procedure, shortened: as §2
Vero [11] = test: Effect on metabolism of 10 ug/ml RBV in Vero E6 cells assessed as RBV-TP concentration at 1 ug/ml after 24 h; type: functional, Chlorocebus sabaeus; procedure, shortened: as §2
[12] = Inhibition of viral RNA levels in HTNV76-118-infected Vero E6 cells at 10 ug/ml; type: functional, Hantaan virus; conditions: Orthohantavirus hantanense, 76-118, Vero
Vero [13] = test: Effect on metabolism of 40 ug/ml RBV in Vero E6 cells assessed as RBV-TP concentration at 5 ug/ml after 24 h; type: functional, Chlorocebus sabaeus; procedure, shortened: as §2
Vero [14] = test: Decrease in GTP level in Vero E6 cells at 40 ug/ml after 24 h; type: functional, Chlorocebus sabaeus; parameters: scale not given: the % may be the effect or the level left
Vero [15] = test: Effect on metabolism of 10 ug/ml RBV in Vero E6 cells assessed as RBV-TP concentration at 2 ug/ml after 24 h; type: functional, Chlorocebus sabaeus; procedure, shortened: as §2
Vero [16] = test: Effect on metabolism of 10 ug/ml RBV in Vero E6 cells assessed as RBV-TP concentration at 5 ug/ml after 24 h; type: functional, Chlorocebus sabaeus; procedure, shortened: as §2
Vero [17] = test: Effect on metabolism of 10 ug/ml RBV in Vero E6 cells assessed as RBV-MP concentration at 1 ug/ml after 24 h; type: functional, Chlorocebus sabaeus; procedure, shortened: as §2
Vero [18] = test: Effect on metabolism of 40 ug/ml RBV in Vero E6 cells assessed as RBV-MP concentration at 2 ug/ml after 24 h; type: functional, Chlorocebus sabaeus; procedure, shortened: as §2
Vero [19] = test: Decrease in GTP level in Vero E6 cells at 2.5 ug/ml; type: functional, Chlorocebus sabaeus; parameters: scale not given: the % may be the effect or the level left; procedure, shortened: as §1
Vero [20] = test: Effect on metabolism of 40 ug/ml RBV in Vero E6 cells assessed as RBV-TP concentration at 1 ug/ml after 24 h; type: functional, Chlorocebus sabaeus; procedure, shortened: as §2
Vero [21] = test: Effect on metabolism of 40 ug/ml RBV in Vero E6 cells assessed as RBV-MP concentration at 5 ug/ml after 24 h; type: functional, Chlorocebus sabaeus; procedure, shortened: as §2
Vero [22] = test: Effect on metabolism of 40 ug/ml RBV in Vero E6 cells assessed as RBV-TP concentration at 2 ug/ml after 24 h; type: functional, Chlorocebus sabaeus; procedure, shortened: as §2
Vero [23] = test: Effect on metabolism of 10 ug/ml RBV in Vero E6 cells assessed as RBV-MP concentration at 2 ug/ml after 24 h; type: functional, Chlorocebus sabaeus; procedure, shortened: as §2
Vero [24] = test: RBV metabolism in Vero E6 cells assessed as RBV-MP concentration at 40 ug/ml after 24 h; type: functional, Chlorocebus sabaeus; procedure, shortened: as §2
Vero [25] = test: RBV metabolism in Vero E6 cells assessed as RBV-TP concentration at 40 ug/ml after 24 h; type: functional, Chlorocebus sabaeus; procedure, shortened: as §2
Vero [26] = test: RBV metabolism in Vero E6 cells assessed as RBV-TP concentration at 10 ug/ml after 24 h; type: functional, Chlorocebus sabaeus; procedure, shortened: as §2
Vero [27] = test: Decrease in GTP level in Vero E6 cells at 40 ug/ml after 4 h; type: functional, cell-based; conditions: Chlorocebus sabaeus; procedure, shortened: as §1
[28] = Inhibition of viral RNA levels in HTNV76-118-infected Vero E6 cells at 0.5 ug/ml; type: functional, Hantaan virus; conditions: Orthohantavirus hantanense, 76-118, Vero
Vero [29] = test: RBV metabolism in Vero E6 cells assessed as RBV-MP concentration at 10 ug/ml after 24 h; type: functional, Chlorocebus sabaeus; procedure, shortened: as §2
Vero [30] = test: Decrease in GTP level in Vero E6 cells at 10 ug/ml; type: functional, Chlorocebus sabaeus; parameters: scale not given: the % may be the effect or the level left; procedure, shortened: as §1
[31] = Inhibition of viral RNA levels in HTNV 76-118-infected Vero E6 cells at 40 ug/ml after 3 days; type: functional, Hantaan virus; conditions: Orthohantavirus hantanense, 76-118, Vero, 72 h

Nc1nc2c(ncn2[C@@H]2O[C@H](CO)[C@@H](O)[C@H]2O)c(=O)[nH]1 [GUANOSINE]
Activity (Vero [1]): 145% | Activity (Vero [2]): 65 pmol | Activity (Vero [3]): Active | Activity (Vero [4]): 1.9 pmol | Activity (Vero [5]): Active | Activity (Vero [6]): 14 pmol | Activity (Vero [7]): Active | Activity (Vero [8]): 8.6 pmol

COc1c(C)c2c(c(O)c1C/C=C(\C)CCC(=O)O)C(=O)OC2 [MYCOPHENOLIC ACID]
Activity (Vero [9]): 1.2 pmol | Activity (Vero [10]): 4.2 pmol | Activity (Vero [11]): 7.8 pmol | inhibition at 10 µg/mL [12]: -70% | Activity (Vero [13]): 26 pmol | Activity (Vero [14]): 80% | Activity (Vero [15]): 6.8 pmol | Activity (Vero [16]): 7 pmol | Activity (Vero [17]): 1.3 pmol | Activity (Vero [18]): 3.8 pmol | Activity (Vero [19]): 90% | Activity (Vero [20]): 26 pmol | Activity (Vero [21]): 3.9 pmol | Activity (Vero [22]): 27 pmol | Activity (Vero [23]): 1.3 pmol

NC(=O)c1ncn([C@@H]2O[C@H](CO)[C@@H](O)[C@H]2O)n1 [RIBAVIRIN]
Activity (Vero [24]): 3.2 pmol | Activity (Vero [14]): 50% | Activity (Vero [25]): 22 pmol | Activity (Vero [26]): 6.5 pmol | Activity (Vero [27]): Active | inhibition at 0.5 µg/mL [28]: -80% | Activity (Vero [29]): 1.1 pmol | Activity (Vero [30]): 40% | inhibition at 40 µg/mL [31]: 99.9%
